This is a sample that favours compounds with a hit; in the whole collection about 1.9% have one here.
HIV Rev-RRE inh: inhibitors of HIV-1 Rev-RRE RNA interaction | P05866 | Rev peptide-RRE RNA binding, FRET | inhibition, % at 8 µM | 97,000 compounds, 0.79% hits;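 active = inhibition above the screen-wide mean plus 3 SD, cut at about 35% in these data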;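 note: 0% = median DMSO wells and 100% = median Neomycin B control wells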
Target sequence (P05866 whole entry, looked up): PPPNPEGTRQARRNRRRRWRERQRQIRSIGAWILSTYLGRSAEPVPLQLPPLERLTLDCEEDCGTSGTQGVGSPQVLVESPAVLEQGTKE
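assay system = Cy5-tagged RRE RNA duplex with fluorescein-tagged Rev peptide | incubation = 5 + 15 min at 25 °C | also added = labelled Rev peptide | measure = % inhibition of FRET ratio versus controls | benchmarks = DMSO wells as 0% and neomycin B wells as 100% inhibition | measured by = FRET fluorescence readout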
EphB4 ephrin blk: blocks human EphB4 binding to ephrin-B2; 97,000 compounds, 0.15% hits; EphB4 LBD / TNYL-RAW-Alexa532 peptide, fluorescence polarization; inhibition, % at 7 µM;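 active = inhibition above the screen-wide mean inhibition plus 3 SD, cut at about 15% in these data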;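 note: 0% = DMSO wells and 100% = excess unlabeled TNYL-RAW peptide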
PTPN22 act: increases human PTPN22 phosphatase activity; Q9Y2R2; recombinant LYP, DiFMUP fluorescence; 0 = plate median, 100 = signal doubled; activation, % at 2 µM; 96,000 compounds, 0.11% hits; AID 697;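 active = activation at 2 µM above a set limit, the mean plus 5 SD, cut at about 37% in these data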
LYP inh 2: blocks human PTPN22 phosphatase activity; 96,000 compounds, 0.21% hits; AID 640; Q9Y2R2; recombinant LYP catalytic domain, DiFMUP fluorescence; inhibition, % at 2 µM;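 active = inhibition at 2 µM at or above a set limit, the screen mean plus 3 SD, cut at about 24% in these data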;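 note: 0% = DMSO with enzyme and 100% = enzyme fully blocked by orthovanadate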
FAK blocker: blocks human focal adhesion kinase activity; Q05397; biochemical FAK kinase activity assay; inhibition, %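 (tested at 7 µM)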; 97,000 compounds, 0.84% hits; in the data active = inhibition above about 19%;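 note: 0% = DMSO and 100% = reference compound high control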
The depositor's hits bear a star; [ ] = dose if it differs, or a comment.

SMILES	HIV Rev-RRE inh	EphB4 ephrin blk	PTPN22 act	LYP inh 2	FAK blocker
CCN(CC)c1ccc2cc(-c3nnc(-c4ccccc4)o3)c(=O)oc2c1	141*[fluorescence artefact?]	0	4	-4	0
Cc1ccc(-c2ccc(/C=C(\C#N)C(=O)Nc3cc(C)nn3-c3ccccc3)o2)cc1	103*[fluorescence artefact?]	1	-4	1	2
Cc1ccc2cc3c(N)c(C(=O)N4CC(=O)Nc5ccccc54)sc3nc2c1	67*	2	-16	17	11
CN(C)CCn1c(=O)n(Cc2ccco2)c(=O)c2c3c(sc21)CCCCC3	5	6	-11	8	4
C/C(CCc1ccc2c(c1)OCO2)=N\N=C(/N)SC1CC(=O)N(c2ccccc2F)C1=O (configuration not stated)	6	8	-4	7	-3
CCCCS(=O)(=O)Nc1ccc(Cc2ccncc2)cc1	4	2	-4	6	5
O=C1S/C(=C\c2ccc(N3CCOCC3)o2)C(=O)N1Cc1ccc(F)cc1	117*[fluorescence artefact?]	8	-6	9	-4
N#CC1=C(N)Oc2n[nH]c(-c3cccs3)c2C1c1ccco1 (configuration not stated)	60*	-4	26	-28	3
N#CC1=C(N)SC(N)=C(C#N)C1c1cccc(Oc2ccccc2)c1	80*	11	-12	17	4
O=C(Cn1c(CN2CCCCC2)nc2ccccc2c1=O)NCc1ccco1	3	-7	2	-4	-1
NC(=O)c1ccsc1NC(=O)c1cccs1	11	-6	-8	6	28*
N#CC1=C(N)SC(N)=C(C#N)C1CCc1ccccc1	79*	-9	-2	5	0
c1ccc(-n2nnnc2-c2cnc(-c3ccncc3)nc2-c2cccs2)cc1	3	1	8	-6	30*
c1ccc(-c2cc(-c3nnc4n3N=C(c3ccc5ccccc5c3)CS4)[nH]n2)cc1	5	3	-26	30*	1
O=C(Nc1nnc(COc2ccc(Cl)cc2)s1)c1ccc([N+](=O)[O-])cc1	5	3	-22	24*	0
N#C/C(=N\Nc1ccccc1Cl)C(=O)c1ccccc1	-2	2	6	-2	-2
CCC(=O)Nc1nc2n(n1)C(c1ccc(OC)cc1)C=C(c1ccccc1)N2 (configuration not stated)	45*	1	15	-14	2
CCOC(=O)C1=C(C)NC2=C(C(=O)CC(c3cccs3)C2)C1c1cccs1 (configuration not stated)	10	-7	2	-2	21*
CCc1ccc2nc(NC(=O)c3ccc4c(=O)[nH]c(CN5CCOCC5)nc4c3)sc2c1	9	-2	-28	28*	18
CCOC(=O)N1CCc2c(sc3c2C(=O)NC(c2ccccc2)N3)C1 (configuration not stated)	6	-2	-9	7	2
COc1ccc(OCCCc2c(C)n[nH]c2C)cc1	7	-1	2	0	-1
CC1CCN(Cc2nc3c(c(=O)n(C)c(=O)n3C)n2CCCc2ccccc2)CC1	8	-2	6	-7	0
CN(C)c1ccc(N=Cc2nc(-c3ccccc3)oc2O)cc1	69*[fluorescence artefact?]	4	-16	16	-4
COc1cccc(C2C3CN(C)CC=C3C(C#N)=C(N)C2(C#N)C#N)c1OC (configuration not stated)	85*[fluorescence artefact?]	1	4	-6	1
O=C(Nc1nc2n(n1)C(c1ccccc1)C=C(c1ccccc1)N2)c1ccco1 (configuration not stated)	46*	-7	14	-17	0
SMILES	HIV Rev-RRE inh	EphB4 ephrin blk	PTPN22 act	LYP inh 2	FAK blocker
COc1ccc(C2OC(=O)CC2C(=O)NC2CCCC(C)C2C)cc1OC (configuration not stated)	0	3	0	1	-2
O=C(Nc1nccs1)c1cccc(N2C(=O)c3cccc4c([N+](=O)[O-])ccc(c34)C2=O)c1	51*	1	-2	4	-1
Cc1ccc(SCCCCN2C(=O)NC(C)(C)C2=O)cc1	6	4	-11	10	-1
CC(C)OC(=O)c1c(N)n(CCCN2CCOCC2)c2nc3ccccc3nc12	8	2	5	-5	1
O=C1S/C(=C/c2ccc(N3CCOCC3)o2)C(=O)N1Cc1ccc(F)cc1	115*[fluorescence artefact?]	-4	6	-2	-1
CCc1ccc(NS(=O)(=O)c2cccs2)cc1	2	0	1	-2	-1
CC(=O)c1cccc(NC(=O)N2CCCC2C(=O)Nc2cc(C)ccc2C)c1 (configuration not stated)	-1	-3	9	-9	-1
CCOC(=O)N1CCN(C(=O)CN(c2ccc(OCc3ccccc3)cc2)S(C)(=O)=O)CC1	1	-7	-4	2	1
O=C(COC(=O)C1CC1)NCc1ccccc1Cl	12	4	0	-1	-1
COc1ccc(C2C(C(C)=O)=C(C)N=c3s/c(=C\c4cc(C)n(C)c4C)c(=O)n32)c(OC)c1 (configuration not stated)	128*[fluorescence artefact?]	2	-6	4	-3
CCN(CC)CCNc1ncnc2c1sc1nc(N3CCOCC3)c3c(c12)CC(C)(C)SC3	3	3	2	0	-1
CN1CCc2c(sc3c2C(=O)NC(c2cn(Cc4ccccc4)c4ccccc24)N3)C1 (configuration not stated)	79*	0	-10	10	10
CNc1nnc(-c2cc3ccccc3oc2=O)s1	52*	1	10	-9	4
O=C(Nc1ccccc1Sc1ccccc1)c1ccccc1F	14	16*	-10	8	5
COC(=O)c1ccc(C)c(NS(=O)(=O)c2ccc(OC)cc2)c1	2	4	0	2	-2
COc1cccc(Nc2ncccc2C(=O)NCc2ccccc2)c1	52*	-2	6	-10	3
CCn1c(CSc2nc3ccccc3[nH]2)nc2cc(C(=O)O)ccc21	17	4	6	-4	1
Cn1c(=O)oc2cc(S(=O)(=O)NCCC(=O)N3CCc4ccccc43)ccc21	4	3	0	-2	-1
Nc1c(C(=O)C2CC2)sc2nc(-c3cccs3)cc(C(F)(F)F)c12	107*[fluorescence artefact?]	-3	8	-5	-1
COc1cc(C2C(C#N)=C(N)OC3=C2C(=O)CCC3)c([N+](=O)[O-])cc1OC (configuration not stated)	48*	0	4	-1	-6
Cc1ccnc(N/C=C(\C#N)c2nc(-c3cccc(Br)c3)cs2)c1	136*[fluorescence artefact?]	-4	-16	20	-1
COc1ccc(/C=C/c2nc3sc4c(c3c(=O)o2)CCC4)cc1	2	-8	-8	10	-2
Cc1ccc(N=Cc2sc(O)c3ccccc23)cc1	132*[fluorescence artefact?]	2	2	0	-3
CNC(=S)NNC(=O)c1cccn(Cc2cccc(Cl)c2)c1=O	4	-5	-59	60*	-1
CCN(CC)c1nc2ccccc2c(N)c1-c1ccccc1	5	10	-2	4	3
COc1ccc(CSc2nnc(C)n2N)cc1	47*	2	1	-1	1
CCOC(=O)C1CCC2(CC1)C(C#N)=C(N)Oc1n[nH]c(C)c12 (configuration not stated)	-2	2	7	-6	5
Cc1cc(C)n(-c2nc(-c3ccc(Cl)cc3)cs2)n1	3	0	9	-10	-2
COc1ccc(C(=O)Cn2c(NCCO)nc3ccccc32)cc1OC	5	-2	-6	5	1

Assay outcomes deposited in PubChem by several laboratories.
